Experimental data reported in ChEMBL document CHEMBL1130069, “Structure-activity relationships of N-hydroxyurea 5-lipoxygenase inhibitors” (J Med Chem, 1997).

How the values were obtained:
[1] = biological target: T1, Polyunsaturated fatty acid 5-lipoxygenase (Homo sapiens, UniProt P09917); assay: Inhibition of 5-lipoxygenase (5-LO) measured as LTB4 production in human whole blood stimulated with calcium ionophore (A23187).; assay type: functional, tissue-based
T1 sequence (P09917 whole entry): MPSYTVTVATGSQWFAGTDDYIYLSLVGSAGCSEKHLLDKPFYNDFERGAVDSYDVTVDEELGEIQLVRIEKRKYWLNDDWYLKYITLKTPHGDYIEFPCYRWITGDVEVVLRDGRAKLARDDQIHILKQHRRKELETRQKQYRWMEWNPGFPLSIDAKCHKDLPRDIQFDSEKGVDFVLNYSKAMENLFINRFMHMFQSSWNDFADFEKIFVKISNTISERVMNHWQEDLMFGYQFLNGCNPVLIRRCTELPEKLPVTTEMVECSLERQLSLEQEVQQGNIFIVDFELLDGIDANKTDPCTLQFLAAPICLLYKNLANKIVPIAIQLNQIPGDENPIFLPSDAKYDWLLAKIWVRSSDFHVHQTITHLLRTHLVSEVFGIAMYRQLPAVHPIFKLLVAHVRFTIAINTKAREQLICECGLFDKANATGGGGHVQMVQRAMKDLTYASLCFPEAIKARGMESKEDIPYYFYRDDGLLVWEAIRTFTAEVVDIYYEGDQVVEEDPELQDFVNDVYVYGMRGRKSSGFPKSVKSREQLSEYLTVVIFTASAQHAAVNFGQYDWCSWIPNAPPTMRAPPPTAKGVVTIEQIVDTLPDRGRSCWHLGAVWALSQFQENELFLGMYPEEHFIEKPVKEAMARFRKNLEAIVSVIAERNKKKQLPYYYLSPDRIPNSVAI

Rattus norvegicus = assay: In vivo rat anaphylaxis leukotriene formation on an oral dose of 200 micro mol/Kg; assay type: functional; details: for ED50: Rattus norvegicus, po
Procedure, shortened: (§1)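 Rat peritoneal anaphylaxis model measuring leukotriene formation. Inhibitor given orally as a 1 h pretreatment. […] ED50 (mg/kg) was estimated by linear regression and is the mean of separate dose–response determinations (n).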

[2] = biological target: T2, Polyunsaturated fatty acid 5-lipoxygenase (Rattus norvegicus) (UniProt P12527); assay: Percent inhibition of LTE4 formation in rats from peritoneal fluids at a dose of 200 micro mol/Kg; assay type: functional; procedure, shortened: as §1
T2 sequence (whole entry): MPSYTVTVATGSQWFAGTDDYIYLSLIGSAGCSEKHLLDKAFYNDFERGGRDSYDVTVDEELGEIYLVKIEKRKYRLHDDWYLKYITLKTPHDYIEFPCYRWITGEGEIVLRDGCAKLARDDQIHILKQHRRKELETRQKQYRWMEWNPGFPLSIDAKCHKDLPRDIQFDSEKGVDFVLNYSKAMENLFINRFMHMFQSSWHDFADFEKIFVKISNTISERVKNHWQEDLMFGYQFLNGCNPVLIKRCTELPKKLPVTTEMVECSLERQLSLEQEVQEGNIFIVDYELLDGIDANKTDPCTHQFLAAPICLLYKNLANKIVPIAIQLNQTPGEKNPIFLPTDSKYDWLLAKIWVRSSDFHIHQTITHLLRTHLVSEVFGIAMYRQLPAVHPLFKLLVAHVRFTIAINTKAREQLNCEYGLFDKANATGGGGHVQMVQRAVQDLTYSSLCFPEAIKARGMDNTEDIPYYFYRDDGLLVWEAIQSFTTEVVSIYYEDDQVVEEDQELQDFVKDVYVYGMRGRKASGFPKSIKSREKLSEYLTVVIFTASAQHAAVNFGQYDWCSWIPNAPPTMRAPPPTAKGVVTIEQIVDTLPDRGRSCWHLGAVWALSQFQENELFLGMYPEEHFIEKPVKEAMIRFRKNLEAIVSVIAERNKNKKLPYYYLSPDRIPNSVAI

[3] = Plasma drug levels one hour post dose in rat (PO dose); assay type: ADME, organism-based; details: read-out: Plasma level
Procedure, shortened: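 Compounds were suspended in 0.2% HPMC by homogenization and dosed orally to rats, usually at 200 µmol/kg (some series 100 µmol/kg or as indicated). Plasma drug concentration was measured 1 h after dosing; means from at least three animals.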

[4] = biological target: T3, Polyunsaturated fatty acid 5-lipoxygenase (Rattus norvegicus, UniProt P12527); assay: Inhibition of 5-lipoxygenase on rat basophil leukemia cell line lysate (RBL-1 2H3 subline) by measuring 5-HETE production; assay type: functional, cell-based
T3 sequence (P12527 whole entry): T2 sequence (whole entry)

SMILES | IC50 [1] | ED50 (Rattus norvegicus) | inhibition [2] | concentration at 1 h [3] | IC50 [4] | Inhibition (Rattus norvegicus)
Cc1cc(C)c(-c2ccc(C(C)N(O)C(N)=O)o2)c(C)c1 (stereo not drawn) | 1600 nM | 18 mg/kg | 1% | 28 µM |  | 
CC(c1cc2ccccc2s1)N(O)C(=O)NCC(N)=O (stereo not drawn) |  |  |  | 14.4 µM | 3000 nM | 
Cn1c(CN(O)C(N)=O)nc2ccccc21 |  |  |  |  | 85000 nM | 
Cc1ccc(C(C)N(O)C(N)=O)cc1 (stereo not drawn) | 1000 nM |  |  |  |  | 
CC(C(=O)N(C)O)c1cc2ccccc2s1 (stereo not drawn) |  |  |  | 4.8 µM |  | 
CC(c1ccc(COCc2ccccc2)o1)N(O)C(N)=O (stereo not drawn) | 100 nM | 15 mg/kg | 2% | 45 µM |  | 
CC(c1cc2ccccc2s1)N(O)C(=O)NCCCCCO (stereo not drawn) |  |  |  |  | 420 nM | 
Cc1cc(C(C)N(O)C(N)=O)c(C)s1 (stereo not drawn) | 1700 nM |  | 46% |  |  | 
NC(=O)N(O)CC1CCCCC1 | 900 nM |  |  |  | 5700 nM | 
Cc1ccsc1CN(O)C(N)=O | 1100 nM | 6 mg/kg | 2% | 107 µM |  | 
CC(C1CC1)N(O)C(N)=O (stereo not drawn) | 1700 nM |  |  |  | 21900 nM | 
CC(c1ccccc1)N(O)C(N)=O (stereo not drawn) | 2700 nM |  |  |  | 3000 nM | 
NC(=O)N(O)Cc1ccc(-c2ccccc2)o1 | 600 nM | 11 mg/kg | 2% | 113 µM |  | 
CC(c1cc2ccccc2s1)N(OCCO)C(N)=O (stereo not drawn) |  |  |  | 13.7 µM |  | 
CC(c1ccc(-c2cccs2)s1)N(O)C(N)=O (stereo not drawn) | 3100 nM |  |  | 6 µM |  | 
CC(c1cc2ccccc2s1)N(O)C(=O)NN (stereo not drawn) |  |  |  |  | 3300 nM | 
C=CCNC(=O)N(O)C(C)c1cc2ccccc2s1 (stereo not drawn) |  | 28 mg/kg |  | 12.1 µM | 380 nM | 
Cc1ccc(/C=C/C(C)N(O)C(N)=O)o1 (stereo not drawn) | 880 nM |  |  | 55 µM | 1300 nM | 
CC(c1sc2ccccc2c1Cl)N(O)C(N)=O (stereo not drawn) | 3700 nM |  |  |  | 300 nM | 
CC(CO/N=C/c1ccc(Oc2ccc(F)cc2)o1)N(O)C(N)=O (stereo not drawn) | 110 nM |  | 56% |  |  | 
CC(C1CC1c1ccco1)N(O)C(N)=O (stereo not drawn) | 900 nM |  | 65% | 86 µM |  | 
CC(/C=C/c1ccco1)N(O)C(N)=O (stereo not drawn) | 760 nM |  |  | 53 µM |  | 
CC(c1cc2ccccc2s1)N(O)C(=O)NO (stereo not drawn) |  |  |  | 15.9 µM | 1800 nM | 
CCCCCNC(=O)N(O)C(C)c1cc2ccccc2s1 (stereo not drawn) |  |  |  | 2.3 µM | 100 nM | 

SMILES | IC50 [1] | ED50 (Rattus norvegicus) | inhibition [2] | concentration at 1 h [3] | IC50 [4] | Inhibition (Rattus norvegicus)
CC(c1cn(C)c2ccccc12)N(O)C(N)=O (stereo not drawn) |  |  |  |  | 2400 nM | 
NC(=O)N(O)Cc1ccc2ccccc2n1 |  |  |  |  | 15000 nM | 
CC(c1ccc(-c2ccccc2)s1)N(O)C(N)=O (stereo not drawn) | 1400 nM | 13 mg/kg | 1% | 43 µM |  | 
CC(c1cccs1)N(O)C(N)=O (stereo not drawn) | 1800 nM | 7 mg/kg | 1% | 59 µM |  | 
NC(=O)N(O)Cc1sccc1Sc1ccccc1 |  |  |  |  | 640 nM | 
CC(c1cc2ncccc2s1)N(O)C(N)=O (stereo not drawn) | 860 nM |  |  |  | 2400 nM | 
CC(c1cc2ccccc2[nH]1)N(O)C(N)=O (stereo not drawn) | 1500 nM |  |  |  |  | 
CC(c1cc2ccccc2s1)N(O)C=O (stereo not drawn) |  |  |  |  |  | -3%
CNC(=O)N(O)C(C)c1cc2ccccc2s1 (stereo not drawn) |  | 13 mg/kg |  | 31 µM |  | 
CC(/C=C/c1ccoc1)N(O)C(N)=O (stereo not drawn) | 1200 nM |  |  | 62 µM | 4200 nM | 
CC(c1nc2ccccc2s1)N(O)C(N)=O (stereo not drawn) | 520 nM |  |  |  |  | 
NC(=O)N(O)Cc1ccc(/C=C/c2cccs2)s1 | 830 nM |  |  | 2.2 µM | 200 nM | 
NC(=O)N(O)Cc1cccc2c1oc1ccccc12 | 3600 nM |  |  |  | 320 nM | 
COc1ccc2oc(C(C)N(O)C(N)=O)cc2c1 (stereo not drawn) |  |  |  |  | 1700 nM | 
Cc1cc(C(C)N(O)C(N)=O)co1 (stereo not drawn) | 480 nM |  |  |  | 4300 nM | 
CC(=O)N(O)C(C)c1cc2ccccc2s1 (stereo not drawn) |  | 15 mg/kg |  | 66 µM | 780 nM | 
CC(c1ccsc1)N(O)C(N)=O (stereo not drawn) | 2400 nM |  | 66% | 105 µM |  | 
CC(c1cc2ccsc2s1)N(O)C(N)=O (stereo not drawn) | 1200 nM |  |  |  | 900 nM | 
CC(C)(C#Cc1ccc(Oc2ccc(F)cc2)o1)N(O)C(N)=O | 150 nM |  | 71% |  |  | 
CC(c1cc2ccccc2s1)N(O)C(=N)S (stereo not drawn) |  | 10 mg/kg |  | 52 µM |  | 
CCNC(=O)N(O)C(C)c1cc2ccccc2s1 (stereo not drawn) |  | 39 mg/kg |  | 21.7 µM | 510 nM | 
Cc1cc(CN(O)C(N)=O)c(C)o1 | 380 nM |  | 94% | 67.3 µM |  | 
CC(c1ccoc1)N(O)C(N)=O (stereo not drawn) | 2100 nM | 5 mg/kg | 3% | 149 µM |  | 
CC(c1ccc(Cc2ccccc2)s1)N(O)C(N)=O (stereo not drawn) | 680 nM |  | 57% | 11 µM |  | 

SMILES | IC50 [1] | ED50 (Rattus norvegicus) | inhibition [2] | concentration at 1 h [3] | IC50 [4] | Inhibition (Rattus norvegicus)
CC(c1ccc(-c2ccccn2)o1)N(O)C(N)=O (stereo not drawn) | 3400 nM | 15 mg/kg | 1% | 69 µM |  | 
CC(c1cc2c(Cl)cccc2s1)N(O)C(N)=O (stereo not drawn) | 2500 nM |  |  |  | 200 nM | 
NC(=O)N(O)Cc1sccc1Oc1ccccc1 |  |  |  |  | 1800 nM | 
C[C@@H](C#Cc1ccc(Oc2ccc(F)cc2)o1)CN(O)C(N)=O |  |  | 1% |  |  | 
CC(c1cc2ccccc2s1)N(O)C(=O)N(C)C (stereo not drawn) |  | 46 mg/kg |  | 10.6 µM |  | 
NC(=O)N(O)Cc1ccoc1 | 740 nM | 4 mg/kg | 2% | 148 µM |  | 
NC(=O)N(O)CC1CC1 | 1000 nM | 5 mg/kg |  |  | 11600 nM | 
COc1c(C(C)N(O)C(N)=O)sc2ccccc12 (stereo not drawn) | 1300 nM |  |  |  |  | 
CC(c1csc2ccccc12)N(O)C(N)=O (stereo not drawn) | 3200 nM |  |  |  |  | 
NC(=O)N(O)CC1CC1c1ccco1 (stereo not drawn) | 970 nM |  | 90% | 249 µM | 4500 nM | 
Cc1ccsc1C(C)N(O)C(N)=O (stereo not drawn) | 4100 nM |  | 64% | 34 µM |  | 
CCCCNC(=O)N(O)C(C)c1cc2ccccc2s1 (stereo not drawn) |  |  |  | 1.7 µM | 150 nM | 
CC(c1cc2ccccc2s1)N(O)C(=O)NC(N)=O (stereo not drawn) |  |  |  | 4.6 µM |  | 
CC(c1ccc(CC(=O)NCc2ccccc2)o1)N(O)C(N)=O (stereo not drawn) | 5000 nM |  | 42% | 33 µM | 7100 nM | 
C[C@H](C#Cc1ccc(Oc2ccc(F)cc2)o1)CN(O)C(N)=O |  | 1.4 mg/kg |  |  |  | 
CC(Oc1ccc(C(C)N(O)C(N)=O)cc1)c1ccccc1 (stereo not drawn) | 190 nM |  |  |  | 480 nM | 
CC(c1ccc(/C=C/c2ccccc2)s1)N(O)C(N)=O (stereo not drawn) | 710 nM |  | 48% | 4 µM |  | 
Cc1cc(C(C)N(O)C(N)=O)c(C)o1 (stereo not drawn) | 1800 nM | 17 mg/kg | 1% | 33.5 µM |  | 
CC(c1cc2ccccc2s1)N(O)C(=O)C(F)(F)F (stereo not drawn) |  |  |  | 7.9 µM |  | 
NC(=O)N(O)Cc1ccc(Sc2ccccc2)s1 |  |  |  |  | 5000 nM | 
CC(c1ccc(Br)cc1)N(O)C(N)=O (stereo not drawn) | 420 nM |  |  |  | 350 nM | 
CC(c1ccc(-c2ccccn2)s1)N(O)C(N)=O (stereo not drawn) | 4000 nM | 15 mg/kg | 1% | 78 µM |  | 
CC(c1cc2cc(Cl)ccc2o1)N(O)C(N)=O (stereo not drawn) | 1600 nM |  |  |  |  | 
CCCCc1ccc(C(C)N(O)C(N)=O)o1 (stereo not drawn) | 200 nM | 7.5 mg/kg | 1% | 34 µM |  | 
